ChEMBL document CHEMBL1124497, “Thromboxane A2 synthetase inhibitors. 2. Syntheses and activities of tetrahydronaphthalene and indan derivatives” (J Med Chem, 1989)

Tests used:
Type in all cases: functional
Rattus norvegicus [1] = organism: Rattus norvegicus; assay: In vitro inhibition of thromboxane A2 production in rat platelet-rich plasma.
In short: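 Citrated rat platelet-rich plasma (4 × 10⁷ platelets) was preincubated with compound for 1 min at room temperature with gentle shaking. Sodium arachidonate (final 0.5 mmol) started the reaction, which ran 5 min at room temperature with vigorous shaking. Indomethacin (final 0.1 mmol) stopped it. After centrifugation (1000g, 5 min), supernatant TXB₂ was measured by radioimmunoassay. IC₅₀ is the concentration giving 50% inhibition of TXB₂ production.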

Rattus norvegicus [2] = assay: Enhancement of prostaglandin E2 levels in serum of incubated whole blood at 1 hr after an oral dose of 1 mg/kg
In short: (§1)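 Rats were dosed orally at 1 mg/kg with compound suspended in water; controls received vehicle. Whole blood was drawn from the external jugular vein under anesthesia at 1, 3 and 6 h, held on ice 15 min, then clotted at 37 °C for 1 h. Serum was separated at 1000g for 10 min. TXB₂, 6-keto-PGF₁α (the PGI₂ metabolite) and PGE₂ were measured by radioimmunoassay. Prostanoid enhancement is expressed as x-fold at 1 h.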

Rattus norvegicus [3] = assay: Inhibition of thromboxane B2 production in whole blood of rat 75 min after intravenous injection of compound at 0.1 mg/kg; conditions: 1.25 h
In short: (§2)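 The compound was given intravenously to rats in physiological saline; controls received vehicle. Whole blood was drawn from the external jugular vein under anesthesia at 15, 45 and 75 min. Samples were kept on ice 15 min, clotted at 37 °C for 1 h and centrifuged (1000g, 10 min). Serum TXB₂ was measured by radioimmunoassay and expressed as % inhibition.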

Rattus norvegicus [4] = assay: Inhibition of thromboxane B2 production in whole blood of rat 45 min after intravenous injection of compound at 0.1 mg/kg; conditions: 0.75 h; in short: as §2
Rattus norvegicus [5] = assay: Inhibition of thromboxane B2 production in whole blood of rats, 3h after a peroral dose of 1.0 mg/kg; conditions: route oral; in short: as §1
Rattus norvegicus [6] = assay: Inhibition of thromboxane B2 production in whole blood of rats 1 hr following 1 mg/kg p.o.; conditions: route oral; in short: as §1
Rattus norvegicus [7] = assay: Inhibition of thromboxane B2 production in whole blood of rat 15 min after intravenous injection of compound at 0.1 mg/kg; conditions: 0.25 h; in short: as §2
Rattus norvegicus [8] = assay: Increase in serum prostaglandin I2 levels in incubated whole blood from rats, 1 hr following 1 mg/kg p.o.; conditions: route oral; in short: as §1
Rattus norvegicus [9] = assay: Inhibition of thromboxane B2 production in whole blood of rats, 6 hr after a peroral dose of 1.0 mg/kg; conditions: route oral; in short: as §1
Rattus norvegicus [10] = assay: Inhibition of thromboxane A2 production in whole blood of rats, 4 hr after a peroral dose of 1.0 mg/kg; conditions: route oral
Rattus norvegicus [11] = assay: Inhibition of thromboxane A2 production in whole blood of rats, 4 hr after a peroral dose of 0.1 mg/kg; conditions: route oral
Rattus norvegicus [12] = assay: Inhibition of thromboxane B2 production in whole blood of rats, 1 hr after a peroral dose of 0.1 mg/kg; conditions: route oral
Rattus norvegicus [13] = assay: Inhibition of thromboxane B2 production in whole blood of rats, 4 hr after a peroral dose of 0.1 mg/kg; conditions: route oral

| Compound | IC50 (Rattus norvegicus [1]) [µM] | x fold (Rattus norvegicus [2]) | inhibition in vivo at 0.1 mg/kg (Rattus norvegicus [3]) [%] | inhibition in vivo at 0.1 mg/kg (Rattus norvegicus [4]) [%] | inhibition in vivo at 1 mg/kg (Rattus norvegicus [5]) [%] | inhibition in vivo at 1 mg/kg (Rattus norvegicus [6]) [%] | inhibition in vivo at 0.1 mg/kg (Rattus norvegicus [7]) [%] | x fold (Rattus norvegicus [8]) | inhibition in vivo at 1 mg/kg (Rattus norvegicus [9]) [%] | inhibition in vivo at 1 mg/kg (Rattus norvegicus [10]) [%] | inhibition in vivo at 0.1 mg/kg (Rattus norvegicus [11]) [%] | inhibition in vivo at 0.1 mg/kg (Rattus norvegicus [12]) [%] | inhibition in vivo at 0.1 mg/kg (Rattus norvegicus [13]) [%] |
| --- | --- | --- | --- | --- | --- | --- | --- | --- | --- | --- | --- | --- | --- |
| O=C(O)c1ccc2c(c1)CCCC2CCn1ccnc1 (stereo unspecified) | 14 | 10.05 | 46 | 53 | 59 | 93 | 84 | 3.38 | 28 |  |  |  |  |
| O=C(O)/C=C/c1ccc(Cn2ccnc2)cc1 [OZAGREL] | 4.5 | 4.8 | 46 | 72 | 42 | 91 | 89 | 2.5 | 11 |  |  |  |  |
| O=C(O)c1cccc2c1CCC2CCn1ccnc1 (stereo unspecified) | 0.86 |  |  |  |  | 97 |  |  |  |  |  |  |  |
| O=C(O)c1ccc(OCCc2cncs2)cc1 | 3.8 |  |  |  | 83 | 88 |  | 3.14 | 54 |  |  |  |  |
| Cl.O=C(O)C1CCc2cc(Cn3ccnc3)ccc2C1 (stereo unspecified) | 1.4 | 4.79 |  |  | 69 | 88 |  | 2.22 | 49 |  |  |  |  |
| O=C([O-])c1ccc2c(c1)CCC(Cc1cncs1)C2.[Na+] (stereo unspecified) | 0.14 | 5.26 | 75 | 87 | 88 | 93 | 90 | 2.55 | 78 |  |  |  |  |
| Cc1c(Cn2ccnc2)c2ccccc2n1CCC(=O)O [DAZMEGREL] | 12 | 5.36 | 29 | 46 | 71 | 92 | 11 | 2.26 | 40 |  |  |  |  |
| Cl.O=C(O)c1ccc2c(c1)CC(Cn1ccnc1)C2 (stereo unspecified) | 6.6 | 6.93 | 51 | 60 | 90 | 95 | 73 | 3.57 | 74 |  |  |  |  |
| Cl.O=C(O)c1ccc2c(c1)CC(Cn1ccnc1)CC2 (stereo unspecified) | 5.6 | 4.27 |  |  |  | 57 |  | 1.99 |  |  |  |  |  |
| Cl.O=C(O)c1cccc2c1CCCC2CCn1ccnc1 (stereo unspecified) | 5.4 | 5.88 | 64 | 74 | 93 | 93 | 79 | 3.02 | 76 |  |  |  |  |

Further compounds by falling IC50 (Rattus norvegicus [1]), results first:

| IC50 (Rattus norvegicus [1]) [µM] | Compound | x fold (Rattus norvegicus [2]) | inhibition in vivo at 0.1 mg/kg (Rattus norvegicus [3]) [%] | inhibition in vivo at 0.1 mg/kg (Rattus norvegicus [4]) [%] | inhibition in vivo at 1 mg/kg (Rattus norvegicus [5]) [%] | inhibition in vivo at 1 mg/kg (Rattus norvegicus [6]) [%] | inhibition in vivo at 0.1 mg/kg (Rattus norvegicus [7]) [%] | x fold (Rattus norvegicus [8]) | inhibition in vivo at 1 mg/kg (Rattus norvegicus [9]) [%] | inhibition in vivo at 1 mg/kg (Rattus norvegicus [10]) [%] | inhibition in vivo at 0.1 mg/kg (Rattus norvegicus [11]) [%] | inhibition in vivo at 0.1 mg/kg (Rattus norvegicus [12]) [%] | inhibition in vivo at 0.1 mg/kg (Rattus norvegicus [13]) [%] |
| --- | --- | --- | --- | --- | --- | --- | --- | --- | --- | --- | --- | --- | --- |
| 11 | O=C(O)c1ccc(OCCn2ccnc2)cc1 [DAZOXIBEN] | 3.91 |  | 6 | 21 | 50 | 25 | 1.9 | 8 |  |  |  |  |
| 7.2 | Cl.O=C(O)C1Cc2ccc(Cn3ccnc3)cc2C1 (stereo unspecified) | 7.27 | 32 | 46 | 75 | 87 | 58 | 3.14 | 61 |  |  |  |  |
| 1.9 | O=C([O-])C1CCc2cc(Cc3cncs3)ccc2C1.[Na+] (stereo unspecified) | 5.91 |  |  |  | 69 |  | 2.65 |  |  |  |  |  |
| 1.5 | O=C(O)/C=C/c1ccc(Cc2cncs2)cc1 |  |  |  |  | 39 |  |  |  |  |  |  |  |
| 1.1 | Cl.O=C(O)c1ccc2c(c1)CCC(Cn1ccnc1)C2 (stereo unspecified) | 5.9 | 88 | 93 | 93 | 98 | 95 | 2.91 | 88 |  |  | 85 | 76 |
| 0.4 | O=C([O-])c1ccc2c(c1)CC(Cc1cncs1)C2.[Na+] (stereo unspecified) | 9.55 | 26 | 62 | 87 | 94 | 77 | 3.52 | 52 |  |  |  |  |
| 0.37 | O=C([O-])c1cccc2c1CCCC2CCc1cncs1.[Na+] (stereo unspecified) | 5.63 | 67 | 79 | 93 | 97 | 88 | 2.68 | 86 |  |  |  |  |
| 0.25 | O=C(O)CCCC/C=C(\c1ccccc1)c1cccnc1 [(E)-ISBOGREL] |  |  |  |  | 96 |  |  |  | 80 | 40 | 75 |  |
| 0.22 | C/C(=C\c1ccc(Cc2cncs2)cc1)C(=O)O |  |  |  |  | 44 |  |  |  |  |  |  |  |
| 0.15 | C/C(=C\c1ccc(Cc2cccnc2)cc1)C(=O)O | 3.87 |  |  | 64 | 71 |  | 2.55 | 44 |  |  |  |  |
